rRNA inh HTS – inhibitors of bacterial rRNA selective over humanized ribosomes | GFP signal change (wild-type ribosome), % (concentration not given with the values) | E. coli WT GFP vs humanized-ribosome RFP mutants, fluorescence, 24 h; stronger effect = lower value; DMSO median 0, no signal -100 | 350,000 compounds, 1.6% hits;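 active = significant combined selectivity score with lowered wild-type GFP, culture density cut under 30%, mutant RFP and density less affected; inactive = any of these conditions unmet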
Cneo AK release – causes C. neoformans cell lysis; lysis activity, % at 15 µM; adenylate kinase release luminescence, 4 h; normalised: neutral wells 0, clomiphene wells 100; 360,000 compounds, 0.2% hits; AID 651654;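 active = mean lysis activity across replicates of at least 80%, whatever share of replicates individually reach that level; inactive = mean lysis activity below 80%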
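Material – Cryptococcus neoformans yeast cells · Quantity – 5 × 10^6 yeast cells/mL · Buffer or medium – YPD medium · Compound – single dose · Timing – 4 h static compound exposure, 37 °C, read 1 h post-reagent · Signal – adenylate kinase release luminescence · Read-out basis – lysis from increased AK signal · Benchmarks – Clomiphene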
RAD52 anneal inh – inhibitors of human RAD52 DNA annealing; 360,000 compounds, 0.46% hits; recombinant RAD52 DNA annealing, FRET fluorescence; P43351; inhibition, % at 18.7 µM;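 active = every replicate showing at least 50% inhibition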
RAD54 branch – blocks human RAD54 Holliday junction branch migration; 360,000 compounds, 0.14% hits; AID 602329; FAM/BHQ fluorescence; inhibition, % at 10.4 µM; Q92698;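 active = mean normalized replicate activity at least 40 and at least half of replicates scoring 40 or more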;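 note: 0% = median of neutral control wells and 100% = median of positive control wells; inhibitors cause a drop in the FAM fluorescence signal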
Target sequence (Q92698 whole entry, looked up): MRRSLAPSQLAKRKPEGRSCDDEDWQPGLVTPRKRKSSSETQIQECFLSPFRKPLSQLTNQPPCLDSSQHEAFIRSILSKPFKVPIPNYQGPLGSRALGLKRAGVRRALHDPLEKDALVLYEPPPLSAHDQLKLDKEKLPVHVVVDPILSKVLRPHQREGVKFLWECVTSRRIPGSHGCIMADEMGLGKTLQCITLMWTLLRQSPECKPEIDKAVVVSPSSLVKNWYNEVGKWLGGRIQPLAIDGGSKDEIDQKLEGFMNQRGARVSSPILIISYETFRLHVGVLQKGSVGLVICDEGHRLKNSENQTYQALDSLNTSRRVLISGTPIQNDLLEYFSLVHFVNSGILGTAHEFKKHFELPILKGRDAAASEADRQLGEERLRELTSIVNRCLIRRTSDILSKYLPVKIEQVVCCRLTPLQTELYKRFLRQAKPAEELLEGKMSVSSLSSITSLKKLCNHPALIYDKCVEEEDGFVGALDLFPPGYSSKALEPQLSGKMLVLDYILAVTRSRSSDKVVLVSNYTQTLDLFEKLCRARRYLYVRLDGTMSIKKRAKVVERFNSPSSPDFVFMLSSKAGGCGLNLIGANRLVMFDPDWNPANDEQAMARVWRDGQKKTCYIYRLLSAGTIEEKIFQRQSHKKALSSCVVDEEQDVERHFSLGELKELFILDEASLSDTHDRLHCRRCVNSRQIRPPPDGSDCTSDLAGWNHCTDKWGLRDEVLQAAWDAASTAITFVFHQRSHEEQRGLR
PglD inh – blocks C. jejuni PglD acetyltransferase activity. purified PglD enzyme, DTNB colorimetric CoA detection. inhibition, % at 12.5 µM. 360,000 compounds, 0.098% hits. AID 602405; in the data active = inhibition above about 16%, passing the limit was not always enough
The depositor's hits bear a star; · = no result shown; ! = a repeat was not active. Only some compounds are listed: those with a hit (about 1.9% of all), similar ones and a draw of the others.

SMILES | rRNA inh HTS | Cneo AK release | RAD52 anneal inh | RAD54 branch | PglD inh
CCOC(=O)C1=CCN(S(=O)(=O)c2cccc(Cl)c2)C1c1ccc(C)cc1 (configuration not stated) | -9 | -1 | -9 | -8 | 2
CSCc1ccc(C(=O)OCc2nc3ccccc3s2)o1 | -16* | -1 | -72 | -7 | -3
CN(C)C(=O)c1ccc(-c2ccc(C3[C@H]4CNC[C@@H]3N4S(=O)(=O)c3ccccc3F)cc2)cc1 (some centres not stated) | -1 | · | 21 | · | ·
NS(=O)(=O)c1ccc(NC(=O)COC(=O)/C(=C/c2cccs2)c2cccs2)cc1 | -18* | 1 | -9 | 2 | 0
C#CCOCCOCCOCCNc1nc(N2CCN(C(=O)CCCCCCCCCCNC(=O)Cn3cc(CCCCCN)nn3)CC2)nc(N2CCN(C(=O)CCCCCCCCCCNC(=O)Cn3cc(C[C@@H](C)O)nn3)CC2)n1 | 1 | 1 | 52* | 0 | -3
ONC(=Nc1ccccc1Cl)c1ccccc1Cl | -32* | 5 | -10 | 4 | 4
S=C(NCCCn1ccnc1)Nc1ccc(Cl)cc1Cl | -23* | · | -17 | · | ·
CCN(CC)c1c([N+](=O)[O-])c(=O)sc2ccccc12 | 8 | · | 5 | · | ·
c1ccc(N2CCN(c3nc(NCc4ccco4)c4ccccc4n3)CC2)cc1 | · | 1 | · | 8 | -12
C=CCn1c(CCn2c3ccccc3c3ccccc32)n[nH]c1=S | -27* | -6 | -4 | -3 | 2
Cc1nn(Cc2ccccc2)c(C)c1/C=N/NC(=O)CNc1cccc(C(F)(F)F)c1 | -10 | · | -13 | · | ·
Cc1ccc(C(=O)NCCC2=CCCCC2)cc1S(=O)(=O)N1CCCCC1 | -17 | 0 | -6 | 7 | 1
Cc1ccc(OCC(=O)N(C)CC(=O)Nc2ccc(F)cc2)c([N+](=O)[O-])n1 | 9 | -4 | -9 | -13 | 11
Cc1ccc(C)c(NC(=S)/C(=C(\[O-])c2ccc(OC(F)F)cc2)[n+]2ccccc2)c1 | 15 | 2 | -7 | 4 | 7
O/N=C1\CCCc2ccc3ccccc3c21 | -38* | -12 | -7 | 17 | 6
CNC(=S)NNC(=O)Cc1ccc(OC)cc1 | 15 | 2 | -7 | -9 | 3
Cc1ccccc1S(=O)(=O)N1C[C@@H]2N[C@H](C1)C2c1ccc(/C=C/c2ccccc2)cc1 (some centres not stated) | 0 | · | · | · | ·
N#Cc1cccc(-c2ccc(C3[C@@H]4CN(Cc5cocn5)C[C@H]3N4)cc2)c1 (some centres not stated) | 3 | · | 65* | · | ·
O=C(/C=C/c1ccccc1Cl)NCCc1ccccc1 | -26* | -1 | -5 | -10 | 3
C#CCOCCOCCOCCNc1nc(N2CCN(C(=O)[C@H](CCCCN)n3cc(CN)nn3)CC2)nc(N2CCN(C(=O)[C@H](CCCCN)n3cc(CN)nn3)CC2)n1 | 25 | 2 | 61* | -19 | -2
COc1ccc(S(=O)(=O)N2c3ccc(F)cc3CCC2C)cc1 (configuration not stated) | -28* | -7 | 4 | -3 | 8
S=c1[nH]nc(-c2cc(-c3ccccc3)n[nH]2)n1/N=C/c1cccc(Cl)c1 | -17* | · | -5 | · | ·
COCC(=O)N1CC2(C1)[C@@H](c1ccccc1)[C@@H](CO)N2CCC(F)(F)F | 0 | · | -4 | · | ·
Fc1cccc(CCN2C(=S)NC[C@@H]2CC2CCCCC2)c1 | -23* | 10 | 8 | 6 | -2
NC(=O)NC(c1ccc(Cl)cc1)c1ccccc1Cl (configuration not stated) | -35* | · | -9 | · | ·
SMILES | rRNA inh HTS | Cneo AK release | RAD52 anneal inh | RAD54 branch | PglD inh
S=C(c1ccc(Br)cc1)N1CCN(Cc2ccccc2)CC1 | -22* | -3 | -11 | -2 | 1
COc1ccc(NC(=O)N2[C@@H]3CNC[C@H]2C3c2ccc(-c3cccc(OC)c3)cc2)cc1 (some centres not stated) | -6 | · | 41 | · | ·
CN(CCCC(=O)Nc1ccc(Br)cc1F)S(=O)(=O)c1ccccc1 | -22* | 2 | -18 | 0 | 7
CC(C)CC1(C)N=C(c2ccccc2)C(=S)N1 (configuration not stated) | -1 | 82* | 4 | -4 | 2
CN(C)C(=O)c1ccc(-c2ccc(C3[C@H]4CNC[C@@H]3N4C(=O)Nc3cccc(Cl)c3)cc2)cc1 (some centres not stated) | 4 | · | 56* | · | ·
O=C(NN=Cc1ccc(F)cc1)c1ccccc1NS(=O)(=O)c1cccs1 | -12 | 2 | -17 | 3 | -3
C(=C\c1ccc(C2[C@@H]3CN(Cc4cccnc4)C[C@H]2N3)cc1)/c1ccccc1 (some centres not stated) | -58 | · | 70*! | · | ·
Cc1cc(N/N=C/c2ccc(N(C)C)cc2)c2ccccc2n1 | 6 | -5 | -207 | -7 | -6
COc1ccc2c3c([nH]c2c1)[C@@H](CO)N(Cc1cccc(Cl)c1)CC31CCN(C(C)=O)CC1 | 2 | · | · | · | ·
Cc1cc(C(=O)Nc2ccc3c(c2)C(=O)N(C)[C@H]2CC[C@@H](CC(=O)N[C@@H](C)c4ccccc4)O[C@H]2CO3)no1 | -2 | 100* | -6 | 0 | 3
COc1ccc(C#Cc2cnc3c(c2)C(=O)N([C@@H](C)CO)C[C@@H](C)[C@H](CN(C)C(=O)Nc2cccc(OC)c2)O3)cc1 | -1 | · | · | · | ·
N#Cc1cccc(-c2ccc(C3[C@@H]4CN(Cc5ccccc5F)C[C@H]3N4)cc2)c1 (some centres not stated) | -58 | · | 83*! | · | ·
CO[C@@H]1CN(C)C(=O)c2cc(NS(=O)(=O)CC(F)(F)F)ccc2OC[C@@H](C)N(C(=O)NC(C)C)C[C@@H]1C | 2 | -1 | -11 | 9 | 1
O=C(COC(=O)c1ccccc1)NCCC1=CCCCC1 | -28* | · | -12 | · | ·
O=C(NCCc1c[nH]c2ccccc12)/C(=C/c1cccnc1)NC(=O)c1ccccc1 | -1 | · | -21 | · | ·
C[C@@H]1CN([C@@H](C)CO)C(=O)c2cc(NC(=O)CCN3CCOCC3)ccc2O[C@H]1CN(C)Cc1ccncc1 | 2 | -2 | -11 | 1 | -1
CC(=O)Nc1cc(-c2ccccc2F)cn2c(-c3ccccc3)cnc12 | -12 | 1 | -51 | 6 | -1
CCC1=Nc2cc(C(=O)NCc3cccnc3)ccc2Sc2ccc(C)cc21 | -22* | · | -13 | · | ·
COc1ccc(Nc2cnn(-c3nc4ccccc4s3)c(=O)c2Cl)cc1 | -25* | 2 | -6 | 0 | 6
